Measurements as given in the M2OR odorant receptor database.
Numbering of substitutions follows the chain as printed.

How the values were obtained:
Settings in all cases: stereoisomer not certain
[1] = tested on: T1, O10H2
T1 sequence (whole entry): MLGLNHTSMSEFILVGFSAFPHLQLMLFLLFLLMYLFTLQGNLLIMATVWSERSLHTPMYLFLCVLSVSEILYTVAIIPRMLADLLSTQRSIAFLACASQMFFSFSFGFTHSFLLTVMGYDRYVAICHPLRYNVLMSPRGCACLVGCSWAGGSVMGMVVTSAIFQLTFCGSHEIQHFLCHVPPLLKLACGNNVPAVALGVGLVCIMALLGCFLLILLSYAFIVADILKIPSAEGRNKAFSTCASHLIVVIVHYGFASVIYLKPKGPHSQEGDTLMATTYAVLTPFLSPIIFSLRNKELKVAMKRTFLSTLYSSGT
In short: (§1)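 Assay methods differ from source to source, frequently being transient luciferase assays in mammalian cell lines. For each receptor–molecule pair, the label responsive (active) applies when the original authors judged the measured signal statistically different from baseline, and non-responsive (inactive) applies otherwise.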

[2] = tested on: T2, O10H3 R54H
T2 sequence (whole entry): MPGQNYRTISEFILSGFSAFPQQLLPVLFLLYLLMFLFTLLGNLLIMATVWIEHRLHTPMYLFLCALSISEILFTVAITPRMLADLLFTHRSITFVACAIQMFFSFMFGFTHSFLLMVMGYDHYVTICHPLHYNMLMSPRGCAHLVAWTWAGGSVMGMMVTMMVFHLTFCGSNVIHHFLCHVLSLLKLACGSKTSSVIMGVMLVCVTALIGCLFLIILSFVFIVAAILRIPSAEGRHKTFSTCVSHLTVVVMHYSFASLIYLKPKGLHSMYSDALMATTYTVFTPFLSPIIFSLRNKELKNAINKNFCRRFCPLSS
In short: as §1

[3] = tested on: T3, O10H4 I50V
T3 sequence (whole entry): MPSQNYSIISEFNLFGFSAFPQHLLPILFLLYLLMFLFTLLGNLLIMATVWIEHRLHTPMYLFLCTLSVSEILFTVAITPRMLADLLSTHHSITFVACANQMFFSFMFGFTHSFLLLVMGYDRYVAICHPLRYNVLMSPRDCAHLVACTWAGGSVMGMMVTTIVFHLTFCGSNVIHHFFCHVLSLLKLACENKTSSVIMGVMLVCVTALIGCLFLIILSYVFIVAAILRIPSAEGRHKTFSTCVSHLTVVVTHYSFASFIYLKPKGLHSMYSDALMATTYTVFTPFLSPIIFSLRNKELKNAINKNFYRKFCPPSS
In short: as §1

[4] = tested on: T4, O10H5 S268Y
T4 sequence (whole entry): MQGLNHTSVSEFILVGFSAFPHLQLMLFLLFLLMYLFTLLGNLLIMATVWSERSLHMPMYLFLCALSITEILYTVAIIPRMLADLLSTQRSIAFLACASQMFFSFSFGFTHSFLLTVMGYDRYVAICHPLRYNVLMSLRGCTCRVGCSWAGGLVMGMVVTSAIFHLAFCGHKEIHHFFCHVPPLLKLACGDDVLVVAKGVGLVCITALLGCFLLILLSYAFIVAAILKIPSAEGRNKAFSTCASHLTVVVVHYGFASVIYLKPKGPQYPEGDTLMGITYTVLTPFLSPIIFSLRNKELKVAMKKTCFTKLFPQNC
In short: as §1

[5] = tested on: T5, O10J1 M62I I103M
T5 sequence (whole entry): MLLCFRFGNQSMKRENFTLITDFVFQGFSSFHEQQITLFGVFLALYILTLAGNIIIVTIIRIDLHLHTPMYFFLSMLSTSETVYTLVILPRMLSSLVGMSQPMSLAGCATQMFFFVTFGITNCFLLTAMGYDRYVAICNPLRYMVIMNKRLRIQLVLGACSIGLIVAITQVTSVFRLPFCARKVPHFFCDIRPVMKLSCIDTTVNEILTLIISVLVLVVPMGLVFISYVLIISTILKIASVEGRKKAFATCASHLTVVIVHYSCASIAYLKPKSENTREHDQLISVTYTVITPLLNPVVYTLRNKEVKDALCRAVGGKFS
In short: as §1

[6] = tested on: T6, O10J1 M62I
T6 sequence (whole entry): T5 sequence (whole entry) with M103I
In short: as §1

[7] = tested on: T7, O10J3 Q235R E319G
T7 sequence (whole entry): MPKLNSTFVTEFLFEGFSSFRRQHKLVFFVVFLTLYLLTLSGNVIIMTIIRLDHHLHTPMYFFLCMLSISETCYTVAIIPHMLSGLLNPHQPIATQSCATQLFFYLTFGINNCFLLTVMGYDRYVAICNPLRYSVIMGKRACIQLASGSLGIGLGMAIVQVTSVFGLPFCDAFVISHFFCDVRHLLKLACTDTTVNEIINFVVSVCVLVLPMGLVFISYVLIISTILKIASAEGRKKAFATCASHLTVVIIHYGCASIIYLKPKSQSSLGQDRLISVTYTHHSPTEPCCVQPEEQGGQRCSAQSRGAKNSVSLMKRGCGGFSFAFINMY
In short: as §1

[8] = tested on: T8, O10P1 R195K
T8 sequence (whole entry): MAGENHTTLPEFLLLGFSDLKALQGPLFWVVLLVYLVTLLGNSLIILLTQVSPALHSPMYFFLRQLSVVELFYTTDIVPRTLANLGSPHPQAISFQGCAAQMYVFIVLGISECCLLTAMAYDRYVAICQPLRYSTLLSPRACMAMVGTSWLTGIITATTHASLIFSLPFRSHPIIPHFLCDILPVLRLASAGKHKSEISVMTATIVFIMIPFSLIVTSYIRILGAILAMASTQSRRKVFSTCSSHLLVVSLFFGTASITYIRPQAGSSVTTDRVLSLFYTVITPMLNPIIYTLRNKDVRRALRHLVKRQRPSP
In short: as §1

[9] = tested on: T9, O10Q1 E12D
T9 sequence (whole entry): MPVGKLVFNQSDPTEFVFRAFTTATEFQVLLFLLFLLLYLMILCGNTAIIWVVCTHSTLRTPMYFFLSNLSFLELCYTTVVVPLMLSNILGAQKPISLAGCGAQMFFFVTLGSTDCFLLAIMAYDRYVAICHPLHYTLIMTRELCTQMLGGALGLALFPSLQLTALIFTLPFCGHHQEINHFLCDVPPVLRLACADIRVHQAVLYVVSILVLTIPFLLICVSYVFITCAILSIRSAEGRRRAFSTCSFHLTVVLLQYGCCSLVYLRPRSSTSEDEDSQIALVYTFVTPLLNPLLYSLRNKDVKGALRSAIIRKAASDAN
In short: as §1

[10] = tested on: T10, O10Q1 Q10R E12D
T10 sequence (whole entry): T9 sequence (whole entry) with Q10R
In short: as §1

[11] = tested on: T11, O10R2 I170L
T11 sequence (whole entry): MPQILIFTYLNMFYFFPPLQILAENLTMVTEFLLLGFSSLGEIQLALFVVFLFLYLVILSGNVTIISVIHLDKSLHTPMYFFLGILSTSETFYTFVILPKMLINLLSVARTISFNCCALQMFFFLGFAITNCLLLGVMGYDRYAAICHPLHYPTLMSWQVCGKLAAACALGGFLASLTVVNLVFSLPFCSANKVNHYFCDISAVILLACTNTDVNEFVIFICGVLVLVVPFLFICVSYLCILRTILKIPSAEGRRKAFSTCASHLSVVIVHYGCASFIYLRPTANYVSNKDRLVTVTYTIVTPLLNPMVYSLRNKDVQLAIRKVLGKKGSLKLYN
In short: as §1

[12] = tested on: T12, O10T2 I137M
T12 sequence (whole entry): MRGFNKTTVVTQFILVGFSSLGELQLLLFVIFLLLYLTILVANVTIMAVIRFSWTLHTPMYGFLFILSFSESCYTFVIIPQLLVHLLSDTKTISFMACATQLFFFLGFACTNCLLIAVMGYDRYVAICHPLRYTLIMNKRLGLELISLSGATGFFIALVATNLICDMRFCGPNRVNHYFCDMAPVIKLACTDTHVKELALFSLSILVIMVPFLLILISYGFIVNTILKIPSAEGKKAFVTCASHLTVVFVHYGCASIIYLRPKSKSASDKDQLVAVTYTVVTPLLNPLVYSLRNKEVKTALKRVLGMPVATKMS
In short: as §1

[13] = tested on: T13, O10V1 Q123R
T13 sequence (whole entry): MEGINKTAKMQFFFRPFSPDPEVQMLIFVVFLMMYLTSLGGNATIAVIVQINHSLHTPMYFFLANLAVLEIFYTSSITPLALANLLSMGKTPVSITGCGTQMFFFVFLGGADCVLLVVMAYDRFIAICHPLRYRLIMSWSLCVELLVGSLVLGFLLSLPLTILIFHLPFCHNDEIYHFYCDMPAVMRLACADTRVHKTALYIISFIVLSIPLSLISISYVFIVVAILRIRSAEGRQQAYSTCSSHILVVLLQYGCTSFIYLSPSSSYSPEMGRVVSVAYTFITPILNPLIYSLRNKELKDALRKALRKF
In short: as §1

[14] = tested on: T14, O10X1 N4T R181S
T14 sequence (whole entry): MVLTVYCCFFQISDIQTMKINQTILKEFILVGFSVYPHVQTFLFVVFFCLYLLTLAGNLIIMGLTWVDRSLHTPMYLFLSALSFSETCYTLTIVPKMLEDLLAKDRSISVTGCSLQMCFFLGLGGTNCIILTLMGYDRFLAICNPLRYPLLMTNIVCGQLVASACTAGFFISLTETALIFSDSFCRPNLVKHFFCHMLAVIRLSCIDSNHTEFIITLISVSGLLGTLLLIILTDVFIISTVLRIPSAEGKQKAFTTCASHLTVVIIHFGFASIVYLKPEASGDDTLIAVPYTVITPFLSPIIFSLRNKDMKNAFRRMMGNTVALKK
In short: as §1

[15] = tested on: T15, O11G2 F3I I99N V116I
T15 sequence (whole entry): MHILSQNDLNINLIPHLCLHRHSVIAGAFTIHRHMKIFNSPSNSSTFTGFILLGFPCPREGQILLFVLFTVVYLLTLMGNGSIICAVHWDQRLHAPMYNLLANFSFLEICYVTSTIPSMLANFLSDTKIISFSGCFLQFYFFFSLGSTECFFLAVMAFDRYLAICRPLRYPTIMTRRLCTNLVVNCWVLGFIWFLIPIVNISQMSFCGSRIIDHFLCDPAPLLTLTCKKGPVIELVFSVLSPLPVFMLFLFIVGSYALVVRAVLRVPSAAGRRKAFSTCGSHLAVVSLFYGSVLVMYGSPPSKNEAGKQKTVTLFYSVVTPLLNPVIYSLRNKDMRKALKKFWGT
In short: as §1

[16] = tested on: T16, O11H1 M240V
T16 sequence (whole entry): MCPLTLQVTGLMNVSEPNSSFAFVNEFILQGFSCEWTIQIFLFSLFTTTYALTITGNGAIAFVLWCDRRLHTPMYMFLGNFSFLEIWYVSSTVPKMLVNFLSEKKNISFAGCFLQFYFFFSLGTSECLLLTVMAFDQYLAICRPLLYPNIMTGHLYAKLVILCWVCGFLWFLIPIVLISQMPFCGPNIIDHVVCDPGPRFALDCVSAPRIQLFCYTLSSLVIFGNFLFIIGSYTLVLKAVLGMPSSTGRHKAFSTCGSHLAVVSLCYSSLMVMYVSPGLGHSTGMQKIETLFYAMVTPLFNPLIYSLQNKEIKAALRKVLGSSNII
In short: as §1

[17] = tested on: T17, O11H6 I107T
T17 sequence (whole entry): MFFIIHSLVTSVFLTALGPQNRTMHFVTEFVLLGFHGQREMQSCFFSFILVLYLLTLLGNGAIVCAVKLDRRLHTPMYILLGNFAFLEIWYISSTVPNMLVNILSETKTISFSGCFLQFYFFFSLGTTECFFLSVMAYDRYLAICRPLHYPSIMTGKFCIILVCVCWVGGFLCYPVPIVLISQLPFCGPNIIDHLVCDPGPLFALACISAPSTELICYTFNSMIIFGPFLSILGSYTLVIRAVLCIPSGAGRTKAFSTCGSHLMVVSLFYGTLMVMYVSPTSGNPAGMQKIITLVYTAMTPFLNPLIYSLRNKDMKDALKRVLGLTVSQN
In short: as §1

[18] = tested on: T18, O11HC C156Y V240M
T18 sequence (whole entry): T16 sequence (whole entry) with S33T, R68W, V240M
In short: as §1

[19] = tested on: T19, O12D2 S104F
T19 sequence (whole entry): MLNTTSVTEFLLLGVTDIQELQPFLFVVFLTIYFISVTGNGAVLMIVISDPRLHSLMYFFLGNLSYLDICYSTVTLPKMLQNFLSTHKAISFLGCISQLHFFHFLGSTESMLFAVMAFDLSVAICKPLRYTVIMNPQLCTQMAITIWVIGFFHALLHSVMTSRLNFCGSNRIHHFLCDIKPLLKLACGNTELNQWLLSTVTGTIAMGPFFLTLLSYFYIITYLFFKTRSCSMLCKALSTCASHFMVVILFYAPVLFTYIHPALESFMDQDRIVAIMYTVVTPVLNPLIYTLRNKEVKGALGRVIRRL
In short: as §1

[20] = tested on: T20, O13C2 H6Q
T20 sequence (whole entry): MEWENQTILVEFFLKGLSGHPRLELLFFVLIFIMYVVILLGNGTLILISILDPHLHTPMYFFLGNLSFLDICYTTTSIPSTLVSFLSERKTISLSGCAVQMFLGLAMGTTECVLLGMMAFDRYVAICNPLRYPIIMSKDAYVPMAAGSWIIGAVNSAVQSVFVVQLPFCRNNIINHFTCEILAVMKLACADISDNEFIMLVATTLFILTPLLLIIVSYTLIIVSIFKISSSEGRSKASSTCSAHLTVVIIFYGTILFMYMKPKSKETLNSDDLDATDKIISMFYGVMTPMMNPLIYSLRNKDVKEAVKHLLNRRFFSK
In short: as §1

Measured: odorant receptor agonist call

CC1=NC(C)C(C)S1 (stereo not given)
inactive: [1] | [2] | [3] | [4] | [5] | [6] | [7] | [8] | [9] | [10] | [11] | [12] | [13] | [14] | [15] | [16] | [17] | [18] | [19] | [20]

Cc1cnc(C)c(C)n1
inactive: [1] | [2] | [3] | [4] | [5] | [6] | [7] | [8] | [9] | [10] | [11] | [12] | [13] | [14] | [15] | [16] | [17] | [18] | [19] | [20]

CCCCCCC=CCCC=O
inactive: [1] | [2] | [3] | [4] | [5] | [6] | [7] | [8] | [9] | [10] | [11] | [12] | [13] | [14] | [15] | [16] | [17] | [18] | [19] | [20]

CCC1OC(C)=C(O)C1=O (stereo not given)
inactive: [1] | [2] | [3] | [4] | [5] | [6] | [7] | [8] | [9] | [10] | [11] | [12] | [13] | [14] | [15] | [16] | [17] | [18] | [19] | [20]
